Entries after “also recorded” stand apart in the source; their conditions may differ.
Experiments:
[1] = system: locomotor activity; assay: Locomotor activity test; type: in vivo, mouse
[2] = system: anxiety; assay: Light/dark cycle test; type: in vivo, mouse
[3] = via hepatic enzymes; ref unpublished results; cited from earlier work
[4] = ref Mithridion, unpublished results; cited from earlier work
[5] = cited from earlier work
[6] = ref Bristol-Myers Squibb, unpublished results of Phase I trials; cited from earlier work
[7] = system: anxiety; details: cited from earlier work; for Anti-conflict effect / Effect on non-suppressed responding / response rates: dose range 0.1 to 10 mg/kg
[8] = system: neuropathic and inflammatory pain; details: cited from earlier work
[9] = Metabolic stability using pooled human liver microsomes; type: in vitro ADME; details: 1 and 10 μM, up to 60 min
[10] = target: α1β3γ2 GABAA receptors (Rattus norvegicus, UniProt P18508+P62813); assay: Two-electrode voltage clamp, stimulation of GABA EC3 currents in Xenopus oocytes; type: cell-based
Procedure, shortened: (§1)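 Xenopus oocytes were injected with rat β3 and γ2 cDNAs plus α1, α2, α3 or α5. Follicle layers were removed 36 h later. Two-electrode voltage clamp was done at −60 mV and room temperature in XR buffer (pH 7.4, 5 mM HEPES). Test compound (0.1% DMSO final) was preapplied for 30 s, then coapplied with EC3 GABA until peak, with washes of up to 15 min. Curves were fitted to a four-parameter logistic.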

[11] = target: α5β3γ2 GABAA receptors (Rattus norvegicus, UniProt P18508+P19969); assay: as above; type: cell-based
Procedure, shortened: as §1

[12] = target: α2β3γ2 GABAA receptors (Rattus norvegicus, UniProt P18508+P23576); assay: as above; type: cell-based; details: 100 nM
Procedure, shortened: as §1

[13] = target: α3β3γ2 GABAA receptors (Rattus norvegicus, UniProt P18508+P20236); assay: as above; type: cell-based; details: dose-response curves
Procedure, shortened: as §1

[14] = positive control, 3 mg/kg, i.p.

Sequence of α5β3γ2 GABAA receptors (P19969 32-464 limits assumed): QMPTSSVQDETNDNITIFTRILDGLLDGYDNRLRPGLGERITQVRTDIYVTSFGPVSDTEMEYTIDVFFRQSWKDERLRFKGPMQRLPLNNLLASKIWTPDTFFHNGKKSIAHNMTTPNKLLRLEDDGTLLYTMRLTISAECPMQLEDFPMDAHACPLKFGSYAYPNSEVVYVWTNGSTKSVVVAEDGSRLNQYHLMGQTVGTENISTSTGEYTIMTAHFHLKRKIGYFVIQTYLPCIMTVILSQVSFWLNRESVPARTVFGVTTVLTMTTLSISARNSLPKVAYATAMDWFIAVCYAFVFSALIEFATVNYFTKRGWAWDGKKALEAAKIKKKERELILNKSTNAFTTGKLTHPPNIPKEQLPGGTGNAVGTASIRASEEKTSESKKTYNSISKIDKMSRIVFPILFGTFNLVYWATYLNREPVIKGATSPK
Sequence of α5β3γ2 GABAA receptors (P63079 26-473 partner): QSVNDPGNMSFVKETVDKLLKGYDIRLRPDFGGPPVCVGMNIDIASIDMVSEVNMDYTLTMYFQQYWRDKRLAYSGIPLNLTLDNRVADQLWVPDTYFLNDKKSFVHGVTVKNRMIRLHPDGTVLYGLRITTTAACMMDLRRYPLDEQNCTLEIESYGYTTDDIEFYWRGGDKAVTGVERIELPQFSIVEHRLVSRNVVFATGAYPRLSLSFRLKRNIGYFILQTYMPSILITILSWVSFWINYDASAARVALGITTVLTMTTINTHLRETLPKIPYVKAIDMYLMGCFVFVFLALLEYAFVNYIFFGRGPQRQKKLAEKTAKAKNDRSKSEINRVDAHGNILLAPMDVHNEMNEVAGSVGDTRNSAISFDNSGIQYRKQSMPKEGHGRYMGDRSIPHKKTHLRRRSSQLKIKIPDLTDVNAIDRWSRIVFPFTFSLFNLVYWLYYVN
Sequence of α5β3γ2 GABAA receptors (P18508 39-466): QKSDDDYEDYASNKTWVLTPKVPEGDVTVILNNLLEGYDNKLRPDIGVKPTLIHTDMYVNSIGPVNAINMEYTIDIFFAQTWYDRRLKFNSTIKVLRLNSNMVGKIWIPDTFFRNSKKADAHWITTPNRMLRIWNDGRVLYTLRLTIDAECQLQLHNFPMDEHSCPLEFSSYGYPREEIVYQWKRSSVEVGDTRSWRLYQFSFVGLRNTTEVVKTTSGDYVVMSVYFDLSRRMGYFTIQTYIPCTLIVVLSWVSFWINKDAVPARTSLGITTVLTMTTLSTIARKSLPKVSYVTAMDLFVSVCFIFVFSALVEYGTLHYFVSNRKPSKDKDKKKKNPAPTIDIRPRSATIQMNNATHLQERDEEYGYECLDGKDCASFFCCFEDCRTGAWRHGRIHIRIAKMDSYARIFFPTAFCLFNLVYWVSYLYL
Sequence of α1β3γ2 GABAA receptors (P62813 28-455): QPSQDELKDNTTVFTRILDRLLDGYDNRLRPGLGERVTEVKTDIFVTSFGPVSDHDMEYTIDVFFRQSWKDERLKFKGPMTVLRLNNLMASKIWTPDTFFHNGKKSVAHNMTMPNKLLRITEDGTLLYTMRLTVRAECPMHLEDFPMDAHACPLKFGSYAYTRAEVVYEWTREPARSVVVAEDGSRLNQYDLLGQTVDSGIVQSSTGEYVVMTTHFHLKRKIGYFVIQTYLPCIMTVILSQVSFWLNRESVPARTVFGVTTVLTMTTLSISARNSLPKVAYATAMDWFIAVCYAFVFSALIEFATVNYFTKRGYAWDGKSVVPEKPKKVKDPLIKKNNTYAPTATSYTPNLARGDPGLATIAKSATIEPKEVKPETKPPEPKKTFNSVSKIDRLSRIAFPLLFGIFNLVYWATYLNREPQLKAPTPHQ
Sequence of α1β3γ2 GABAA receptors (P63079 26-473 partner): as the sequence (P63079 26-473 partner) above
Sequence of α1β3γ2 GABAA receptors (P18508 39-466): as the sequence (P18508 39-466) above
Sequence of α3β3γ2 GABAA receptors (P20236 29-493): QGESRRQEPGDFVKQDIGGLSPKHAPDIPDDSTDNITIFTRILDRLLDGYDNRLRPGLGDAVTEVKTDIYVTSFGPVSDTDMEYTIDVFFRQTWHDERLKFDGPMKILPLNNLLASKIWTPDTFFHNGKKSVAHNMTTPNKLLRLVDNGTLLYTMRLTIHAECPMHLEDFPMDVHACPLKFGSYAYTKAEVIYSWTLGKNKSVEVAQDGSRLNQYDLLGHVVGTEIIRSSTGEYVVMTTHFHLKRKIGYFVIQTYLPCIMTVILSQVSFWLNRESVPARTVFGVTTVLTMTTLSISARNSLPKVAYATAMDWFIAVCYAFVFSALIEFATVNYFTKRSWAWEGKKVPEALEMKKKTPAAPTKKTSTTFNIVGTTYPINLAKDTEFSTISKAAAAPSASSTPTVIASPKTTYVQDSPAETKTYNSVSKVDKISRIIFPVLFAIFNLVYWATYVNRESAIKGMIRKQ
Sequence of α3β3γ2 GABAA receptors (P63079 26-473 partner): as the sequence (P63079 26-473 partner) above
Sequence of α3β3γ2 GABAA receptors (P18508 39-466): as the sequence (P18508 39-466) above
Sequence of α2β3γ2 GABAA receptors (P23576 29-451): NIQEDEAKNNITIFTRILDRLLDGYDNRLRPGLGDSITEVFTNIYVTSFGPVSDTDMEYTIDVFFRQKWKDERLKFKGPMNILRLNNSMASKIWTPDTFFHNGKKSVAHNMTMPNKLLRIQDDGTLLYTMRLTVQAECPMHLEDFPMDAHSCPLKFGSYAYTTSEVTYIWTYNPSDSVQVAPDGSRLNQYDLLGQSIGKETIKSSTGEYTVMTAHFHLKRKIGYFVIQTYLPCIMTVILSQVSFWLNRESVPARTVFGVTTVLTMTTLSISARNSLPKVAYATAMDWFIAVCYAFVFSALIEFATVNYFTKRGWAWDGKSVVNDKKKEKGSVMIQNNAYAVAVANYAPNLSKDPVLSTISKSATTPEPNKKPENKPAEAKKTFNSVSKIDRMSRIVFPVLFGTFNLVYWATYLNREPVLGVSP
Sequence of α2β3γ2 GABAA receptors (P63079 26-473 partner): as the sequence (P63079 26-473 partner) above
Sequence of α2β3γ2 GABAA receptors (P18508 39-466): as the sequence (P18508 39-466) above

Compound: CN1C(=O)CN=C(c2ccccc2)c2cc(Cl)ccc21 [Diazepam, reference compound]
- Locomotor activity vs vehicle [1, 14]: significantly reduced locomotor activity
- Anxiolytic activity (time spent in the lighted area vs vehicle) [2, 14]: significantly anxiolytic

Compound: C#Cc1ccc2c(c1)C(c1ccccc1)=NCc1c(C(=O)OCC)ncn1-2 [compound 1]
- Metabolic transformation in human liver, in words [3]: largely transformed into the inactive metabolite XHe-II-053-acid (4)
- Stability in human tissues, in words [4]: stable in human blood, plasma, brain and kidney
- Preclinical safety and efficacy, in words [5]: safe and effective
- Safety in humans [6]: safe in humans
- Side effects, in words [7]: lacked sedative, ataxic, muscle relaxant and amnestic side effects
- Anti-conflict effect [7]: anti-conflict effect
- Effect on non-suppressed responding / response rates [7]: without producing diazepam-like alterations

Compound: C#Cc1ccc2c(c1)C(c1ccccn1)=NCc1c(C(=O)OCC)ncn1-2 [compound 2]
- Tolerance development (analgesic activity, chronic versus acute treatment) ([8]; 9-day chronic treatment period): no loss of analgesic activity
- Sedation and motor impairment ([8]; at doses producing maximal antihyperalgesia): devoid of sedation and motor impairment
- Metabolic stability on human liver microsomes, in words [9]: minimal metabolism
- Side effects, in words [7]: lacked sedative, ataxic, muscle relaxant and amnestic side effects
- Anti-conflict effect [7]: anti-conflict effect
- Effect on non-suppressed responding / response rates [7]: without producing diazepam-like alterations

Compound: C#Cc1ccc2c(c1)C(c1ccccc1F)=NCc1c(C(=O)OCC)ncn1-2 [compound 3]
- Metabolic stability on human liver microsomes, in words [9]: underwent biotransformation almost quantitatively; also recorded: not very stable
- Anti-conflict effect [7]: robust anti-conflict effect
- Effect on non-suppressed responding / response rates [7]: some reduction in response rates at the highest dose tested

Compound: C#Cc1ccc2c(c1)C(c1ccccc1)=NCc1c(C(=O)O)ncn1-2 [compound 4]
- Metabolic stability on human liver microsomes, in words [9]: did not exhibit any metabolism

Compound: C#Cc1ccc2c(c1)C(c1ccccn1)=NCc1c(C(=O)O)ncn1-2 [compound 5]
- Metabolic stability on human liver microsomes, in words [9]: did not exhibit any metabolism

Compound: C#Cc1ccc2c(c1)C(c1ccccc1)=NCc1c(C(=O)NC)ncn1-2 [compound 6, 8-Ethynyl-N-methyl-6-phenyl-4H-benzo-[f]-imidazo-[1,5-a]-[1,4]-diazepine-3-carboxamide]
- Efficacy, in words ([10]; 100 nM): very weak agonistic effects
- Efficacy, in words ([10]; higher concentration): antagonist
- Metabolic stability on human liver microsomes, in words [9]: decreased rate of metabolism; also recorded: much more stable on human liver microsomes than 1
- Efficacy, in words ([11]; 100 nM): very weak agonistic effects
- Efficacy, in words ([11]; higher concentration): antagonist
- Efficacy, in words [12]: very weak agonistic effects

Compound: C#Cc1ccc2c(c1)C(c1ccccn1)=NCc1c(C(=O)NC)ncn1-2 [compound 7, 8-Ethynyl-N-methyl-6-(pyridine-2-yl)-4H-benzo-[f]-imidazo-[1,5-a]-[1,4]-diazepine-3-carboxamide]
- Metabolic stability on human liver microsomes, in words [9]: much more stable on human liver microsomes than 1
- Relative potency, in words [13]: relatively less potent than 8

Compound: C#Cc1ccc2c(c1)C(c1ccccc1F)=NCc1c(C(=O)NC)ncn1-2 [compound 8, 8-Ethynyl-N-methyl-6-(2-fluorophenyl)-4H-benzo-[f]-imidazo-[1,5-a]-[1,4]-diazepine-3-carboxamide]
- Metabolic stability on human liver microsomes, in words [9]: significantly more stable than the corresponding ethyl ester analog 3

Compound: C#Cc1ccc2c(c1)C(c1ccccc1)=NCc1c(-c3nc(C(C)C)no3)ncn1-2 [compound 11]
- Metabolic stability on human liver microsomes, in words [9]: significantly more stable than 1 and 2 respectively; also recorded: much more stable on human liver microsomes than 1
- Locomotor activity vs vehicle ([1]; 10 and 100 mg/kg): significantly increased locomotor activity
- Sedation / ataxia, in words ([1]; 10 and 100 mg/kg): devoid of sedative properties; also recorded: no effects from either ataxia or sedation; also recorded: no sedative properties
- Anxiolytic activity (time spent in the lighted area vs vehicle) ([2]; 10 and 100 mg/kg): significant anxiolytic activity

Compound: C#Cc1ccc2c(c1)C(c1ccccn1)=NCc1c(-c3nc(C(C)C)no3)ncn1-2 [compound 12, 5-(8-Ethynyl-6-(pyridin-2-yl)-4H-benzo-[f]-imidazo-[1,5-a]-[1,4]-diazepine-3-yl)-3-isopropyl-1,2,4-oxadiazole]
- Metabolic stability on human liver microsomes, in words [9]: significantly more stable than 1 and 2 respectively
- Relative potency, in words [13]: far less potent than 6 and 11

Source: PMC3529916 (Bioorganic & medicinal chemistry, 2012)
